Assay results published in ChEMBL document CHEMBL5331111, “Synthetic Biology Facilitates Semisynthetic Development of Type V Glycopeptide Antibiotics Targeting Vancomycin-Resistant Enterococcus” (J Med Chem, 2023).
≈ marks a conversion by molar mass, not a printed value. Calls of active or inactive are those of the source. The calls are words filed in the database; no cut-off is given here.

What was measured:
[1] = system: Mycolicibacterium smegmatis; experiment: Antimycobacterial activity against Mycobacterium smegmatis MC2 155 assessed as inhibition of bacterial growth measured after 2 days by resazurin dye based analysis; assay type: functional; settings: MC2 155, 48 h, time 2 day
How it was run: (§1)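 Strains grown in 7H9 broth with 0.2% glycerol, 10% OADC and 0.05% Tween-80. Inoculum was about 5 × 10^5 CFU/mL, checked by plating on 7H10/OADC agar to be 3–8 × 10^5. Read at 2 days for M. smegmatis and 7 days for M. tuberculosis H37Ra, M. bovis and M. avium. Resazurin 30 μg/mL was then added for one further day. Values are averages of at least two experiments.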

[2] = system: Enterococcus faecium; experiment: Antibacterial activity against vancomycin-resistant Enterococcus faecium ATCC 700221 assessed as inhibition of bacterial growth by Mueller-Hinton broth based assay; assay type: functional
[3] = system: Enterococcus faecalis; experiment: Antibacterial activity against vancomycin-resistant Enterococcus faecalis ATCC 51299 assessed as inhibition of bacterial growth by Mueller-Hinton broth based assay; assay type: functional
[4] = system: Bacillus subtilis; experiment: Antibacterial activity against Bacillus subtilis 168 assessed as reduction in bacterial growth by Mueller-Hinton broth based assay; assay type: functional
How it was run: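 Broth MIC by standard procedure in Mueller-Hinton broth, for both B. subtilis 168 and S. aureus ATCC 33591.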

[5] = system: Enterococcus gallinarum; experiment: Antibacterial activity against vancomycin-resistant Enterococcus gallinarum ATCC 49573 assessed as inhibition of bacterial growth by Mueller-Hinton broth based assay; assay type: functional
[6] = system: Enterococcus faecium; experiment: Antibacterial activity against Enterococcus faecium WCC 0491 assessed as inhibition of bacterial growth by Mueller-Hinton broth based assay; assay type: functional
[7] = system: Enterococcus faecium; experiment: Antibacterial activity against Enterococcus faecium WCC 0492 assessed as inhibition of bacterial growth by Mueller-Hinton broth based assay; assay type: functional
[8] = system: Enterococcus faecium; experiment: Antibacterial activity against Enterococcus faecium WCC 0495 assessed as inhibition of bacterial growth by Mueller-Hinton broth based assay; assay type: functional
[9] = system: Enterococcus faecium; experiment: Antibacterial activity against Enterococcus faecium WCC 0496 assessed as inhibition of bacterial growth by Mueller-Hinton broth based assay; assay type: functional
[10] = system: Enterococcus faecium; experiment: Antibacterial activity against Enterococcus faecium WCC 0498 assessed as inhibition of bacterial growth by Mueller-Hinton broth based assay; assay type: functional
[11] = system: Enterococcus faecium; experiment: Antibacterial activity against Enterococcus faecium WCC 0499 assessed as inhibition of bacterial growth by Mueller-Hinton broth based assay; assay type: functional
[12] = system: Enterococcus faecium; experiment: Antibacterial activity against Enterococcus faecium WCC 0502 assessed as inhibition of bacterial growth by Mueller-Hinton broth based assay; assay type: functional
[13] = system: Enterococcus faecium; experiment: Antibacterial activity against Enterococcus faecium WCC 0506 assessed as inhibition of bacterial growth by Mueller-Hinton broth based assay; assay type: functional
[14] = system: Enterococcus faecium; experiment: Antibacterial activity against Enterococcus faecium WCC 0516 assessed as inhibition of bacterial growth by Mueller-Hinton broth based assay; assay type: functional
[15] = system: Enterococcus faecium; experiment: Antibacterial activity against Enterococcus faecium WCC 0528 assessed as inhibition of bacterial growth by Mueller-Hinton broth based assay; assay type: functional
[16] = system: Enterococcus faecium; experiment: Antibacterial activity against Enterococcus faecium WCC 0533 assessed as inhibition of bacterial growth by Mueller-Hinton broth based assay; assay type: functional
[17] = system: Enterococcus faecium; experiment: Antibacterial activity against Enterococcus faecium WCC 0534 assessed as inhibition of bacterial growth by Mueller-Hinton broth based assay; assay type: functional
[18] = system: Enterococcus faecium; experiment: Antibacterial activity against Enterococcus faecium WCC 0537 assessed as inhibition of bacterial growth by Mueller-Hinton broth based assay; assay type: functional
[19] = system: Enterococcus faecium; experiment: Antibacterial activity against Enterococcus faecium WCC 0586 assessed as inhibition of bacterial growth by Mueller-Hinton broth based assay; assay type: functional
[20] = system: Enterococcus faecium; experiment: Antibacterial activity against vancomycin-resistant Enterococcus faecium WCC 0541 assessed as inhibition of bacterial growth by Mueller-Hinton broth based assay; assay type: functional
[21] = system: Enterococcus faecium; experiment: Antibacterial activity against Enterococcus faecium WCC 0545 assessed as inhibition of bacterial growth by Mueller-Hinton broth based assay; assay type: functional
[22] = system: Enterococcus faecium; experiment: Antibacterial activity against Enterococcus faecium WCC 0553 assessed as inhibition of bacterial growth by Mueller-Hinton broth based assay; assay type: functional
[23] = system: Enterococcus faecium; experiment: Antibacterial activity against Enterococcus faecium WCC 0558 assessed as inhibition of bacterial growth by Mueller-Hinton broth based assay; assay type: functional
[24] = system: Enterococcus faecium; experiment: Antibacterial activity against Enterococcus faecium WCC 0587 assessed as inhibition of bacterial growth by Mueller-Hinton broth based assay; assay type: functional
[25] = system: Mycolicibacterium fortuitum; experiment: Antimycobacterial activity against Mycobacterium fortuitum ATCC 6891 assessed as inhibition of bacterial growth measured after 2 days by resazurin dye based analysis; assay type: functional; settings: ATCC 6891, 48 h, time 2 day
How it was run: (§2)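 Cultured in 7H9 with 0.2% glycerol, 10% OADC and 0.05% Tween-80. Inoculum diluted to ~5 × 10^5 CFU/mL and confirmed at 3–8 × 10^5 by plating on 7H10 agar. Growth read at 2 days, then 30 μg/mL resazurin added for one more day. Values averaged from at least two experiments.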

[26] = system: Mycobacteroides abscessus; experiment: Antimycobacterial activity against Mycobacterium abscessus ATCC 19977 assessed as inhibition of bacterial growth measured after 2 days by resazurin dye based analysis; assay type: functional; settings: ATCC 19977, 48 h, time 2 day; how it was run: as §2
[27] = system: Mycobacterium tuberculosis; experiment: Antimycobacterial activity against Mycobacterium tuberculosis H37Ra assessed as inhibition of bacterial growth measured after 7 days by resazurin dye based analysis; assay type: functional; settings: 168 h, time 7 day; how it was run: as §1
[28] = Antimycobacterial activity against Mycobacterium avium subsp. avium ATCC 25291 assessed as inhibition of bacterial growth measured after 7 days by resazurin dye based analysis; assay type: functional; settings: ATCC 25291, 168 h, time 7 day; how it was run: as §1
[29] = Cytotoxicity against HEK293 cells assessed as inhibition of cell growth incubated for 48 hrs by Cell-Titer Glo reagent based analysis; assay type: toxicity; settings: human
How it was run: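 HEK293 cells seeded at 7500 cells/well in DMEM with 10% FBS, 2 mM glutamine and pen/strep, and left 18 h at 37 °C under 5% CO2. Compound then added at 1% final DMSO and incubated 48 h. Viability read by CellTiter-Glo luminescence and normalized to DMSO-only wells. Curves fitted by 4PL constrained to 0–1.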

[30] = Hemolytic activity in human RBC incubated for 1 hr by absorbance based analysis; assay type: toxicity, cell-based, Erythrocyte; settings: red blood cells (erythrocytes)
How it was run: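 Human K2-EDTA blood RBCs washed twice in 150 mM NaCl, resuspended in PBS pH 7.4, then diluted 1:50. Incubated with compound at 1% final DMSO for 1 h at 37 °C and pelleted at 500g for 5 min. Supernatant absorbance read at 540 nm. Controls were DMSO-only and a Triton X-100 dilution series (20% to 0.02%).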

[31] = system: Enterococcus faecium; experiment: Antibacterial activity against Vancomycin-resistant Enterococcus faecium ATCC 700221 infected in cyclophosphamide induced neutropenic thigh infection CD-1 mouse model assessed as reduction in weight loss at 100 mg/kg, ip qid measured after 24 hrs post-infection; assay type: functional, organism-based
How it was run: (§3)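 Female CD-1 mice, 6–10 weeks old, made neutropenic with i.p. cyclophosphamide (150 mg/kg day 4, 100 mg/kg day 1). About 1 × 10^6 CFU of E. faecium ATCC 700221, grown in BHI with vancomycin, were injected into each thigh. Dosing was i.p. at 1, 3, 5 and 20 h post-infection, in PEG400/DMSO/H₂O (45/5/50) vehicle, with vehicle controls. Mice were euthanized at 24 h.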

[32] = system: Enterococcus faecium; experiment: Antibacterial activity against Vancomycin-resistant Enterococcus faecium ATCC 700221 infected in cyclophosphamide induced neutropenic thigh infection CD-1 mouse model assessed as increase in survival rate at 100 mg/kg, ip qid measured after 24 hrs post-infection; assay type: functional, organism-based; how it was run: as §3
[33] = system: Enterococcus faecium; experiment: Antibacterial activity against Vancomycin-resistant Enterococcus faecium ATCC 700221 infected in cyclophosphamide induced neutropenic thigh infection CD-1 mouse model assessed as reduction in blood bacterial load at 100 mg/kg, ip qid measured after 24 hrs post-infection; assay type: functional; how it was run: as §3
[34] = Toxicity in cyclophosphamide induced neutropenic thigh infection CD-1 mouse model infected with Vancomycin-resistant Enterococcus faecium ATCC 700221 assessed as change in thigh weight at 100 mg/kg, ip qid measured after 24 hrs post-infection; assay type: organism-based; settings: in vivo; how it was run: as §3
[35] = Toxicity in cyclophosphamide induced neutropenic thigh infection CD-1 mouse model infected with Vancomycin-resistant Enterococcus faecium ATCC 700221 assessed as change in spleen weight at 100 mg/kg, ip qid measured after 24 hrs post-infection; assay type: organism-based; settings: in vivo; how it was run: as §3

Compound `CN(C)CCCNC(=O)[C@@H]1NC(=O)[C@@H]2Cc3ccc(cc3)Oc3cc4cc(c3O)-c3ccc5c(c[nH]c5c3)C[C@@H](NC(=O)C(NC(=O)CCCCCN)c3ccc(O)cc3)C(=O)N[C@H](c3ccc(O)cc3)C(=O)N[C@H]4C(=O)N[C@@H](C(=O)N2C)c2ccc(cc2)Oc2cc1ccc2O` (stereo not given in full) has an MIC [1] of 0.5 µg/mL (≈ 0.379 µM), an MIC [2] of 0.5 µg/mL (≈ 0.379 µM) and an MIC [3] of 1 µg/mL (≈ 0.758 µM). It also gave an MIC [4] of 1 µg/mL (≈ 0.758 µM), an MIC [5] of 2 µg/mL (≈ 1.52 µM) and an MIC [6] of 1 µg/mL (≈ 0.758 µM). It also gave an MIC [7] of 2 µg/mL (≈ 1.52 µM), an MIC [8] of 1 µg/mL (≈ 0.758 µM) and an MIC [9] of 1 µg/mL (≈ 0.758 µM). The MIC [10] was 2 µg/mL (≈ 1.52 µM), the MIC [11] was 1 µg/mL (≈ 0.758 µM) and the MIC [12] was 1 µg/mL (≈ 0.758 µM). It also gave an MIC [13] of 1 µg/mL (≈ 0.758 µM), an MIC [14] of 0.5 µg/mL (≈ 0.379 µM) and an MIC [15] of 1 µg/mL (≈ 0.758 µM). It also gave an MIC [16] of 0.5 µg/mL (≈ 0.379 µM), an MIC [17] of 0.5 µg/mL (≈ 0.379 µM) and an MIC [18] of 2 µg/mL (≈ 1.52 µM). It also gave an MIC [19] of 1 µg/mL (≈ 0.758 µM), an MIC [20] of 1 µg/mL (≈ 0.758 µM) and an MIC [21] of 2 µg/mL (≈ 1.52 µM). It also gave an MIC [22] of 1 µg/mL (≈ 0.758 µM), an MIC [23] of 1 µg/mL (≈ 0.758 µM) and an MIC [24] of 1 µg/mL (≈ 0.758 µM). The MIC [25] was 2 µg/mL (≈ 1.52 µM), the MIC [26] was 2 µg/mL (≈ 1.52 µM) and the MIC [27] was 32 µg/mL (≈ 24.3 µM). The MIC [28] was > 128 µg/mL, the IC50 at 48 h [29] was > 256 µg/mL and the IC50 at 1 h [30] was > 256 µg/mL. For the same compound, the Activity [31] was “Active”, the Activity [32] was “Active” and the “log(activity)” value [33] was 3 CFU/g. The Activity [34] was “Non-Toxic” and the Activity [35] was “Non-Toxic”.
